Reference: ChEMBL document CHEMBL1130629, “Fused aminotetralins: novel antagonists with high selectivity for the dopamine D3 receptor” (Bioorg Med Chem Lett, 1998)
pKi: −log10 of the molar value.

Tests used:
[1] = Compound was evaluated for the rate of clearance in rat upon intravenous administration.; format: ADME, organism-based; conditions: in vivo
Method in brief: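 Relative blood clearance measured at steady state. Compound dissolved in 5% (w/v) aqueous glucose with 2% (v/v) DMSO and 10% Encapsin HPB, target concentration 0.2 mg free base/ml. Given to rats as a constant-rate iv infusion over 12 h at a target 1 mg free base/kg/h, n = 3. Serial blood samples taken over the last 2 h to confirm steady state, then terminal exsanguination. Parent compound in blood measured by LC/MS/MS.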

D(3) dopamine receptor = D(3) dopamine receptor (Homo sapiens, UniProt P35462); assay: Binding affinity at Dopamine receptor D3 expressed in CHO cells by [125I]iodosulpiride displacement.; format: cell-based
Sequence of D(3) dopamine receptor (P35462 whole entry): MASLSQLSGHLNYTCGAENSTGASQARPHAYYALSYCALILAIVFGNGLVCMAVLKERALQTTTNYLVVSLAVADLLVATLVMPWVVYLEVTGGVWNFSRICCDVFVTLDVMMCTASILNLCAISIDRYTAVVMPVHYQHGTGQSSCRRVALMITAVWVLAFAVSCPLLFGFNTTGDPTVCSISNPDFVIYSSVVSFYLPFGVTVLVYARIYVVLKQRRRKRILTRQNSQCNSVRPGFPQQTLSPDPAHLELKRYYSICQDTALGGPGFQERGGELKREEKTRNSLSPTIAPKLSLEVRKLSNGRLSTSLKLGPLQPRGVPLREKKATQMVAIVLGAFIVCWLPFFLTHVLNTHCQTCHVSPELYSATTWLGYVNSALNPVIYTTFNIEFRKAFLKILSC

D(2) dopamine receptor [2] = molecular target: T1, D(2) dopamine receptor (Homo sapiens, UniProt P14416); assay: Binding affinity at Dopamine receptor D2 expressed in CHO cells by [125I]iodosulpiride displacement.; format: cell-based
T1 sequence (P14416 whole entry): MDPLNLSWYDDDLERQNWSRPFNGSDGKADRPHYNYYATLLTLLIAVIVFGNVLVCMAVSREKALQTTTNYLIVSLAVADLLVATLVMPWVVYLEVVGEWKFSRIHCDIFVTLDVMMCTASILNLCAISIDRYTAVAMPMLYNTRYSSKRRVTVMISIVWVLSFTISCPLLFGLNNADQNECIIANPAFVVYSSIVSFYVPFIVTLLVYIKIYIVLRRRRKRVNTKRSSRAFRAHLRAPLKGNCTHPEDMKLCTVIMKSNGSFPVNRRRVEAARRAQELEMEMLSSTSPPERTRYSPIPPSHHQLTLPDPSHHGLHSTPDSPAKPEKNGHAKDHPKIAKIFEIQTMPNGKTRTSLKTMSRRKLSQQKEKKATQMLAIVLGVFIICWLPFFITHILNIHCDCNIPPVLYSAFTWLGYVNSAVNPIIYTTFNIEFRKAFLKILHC

D(2) dopamine receptor [3] = molecular target: T1, D(2) dopamine receptor; assay: Displacement of [125I]iodosulpiride from Dopamine receptor D2 expressed in CHO cells; format: cell-based

## CS(=O)(=O)Oc1cccc2c1CC[C@@H]1[C@@H]2CCCN1CCCCNC(=O)c1ccc(-c2ccccc2)cc1 [listing 1 of 2 here]
[1]
  clearance: 61 mL/min/kg
D(3) dopamine receptor
  pKi: 8.00
D(2) dopamine receptor [2]
  pKi: 6.50

## CS(=O)(=O)Oc1cccc2c1CC[C@H]1[C@@H]2CCCN1CCCCNC(=O)c1ccc(-c2ccccc2)cc1
D(3) dopamine receptor
  pKi: 6.60
D(2) dopamine receptor [2]
  pKi: 6.40

## CS(=O)(=O)Oc1cccc2c1CC[C@H]1[C@H]2CCCN1CCCCNC(=O)c1ccc(-c2ccccc2)cc1
D(3) dopamine receptor
  pKi: 8.20
D(2) dopamine receptor [2]
  pKi: 6.60

## O=C(NCCCCN1CC[C@H]2c3cccc(O)c3CC[C@@H]21)c1ccc(-c2ccccc2)cc1
D(3) dopamine receptor
  pKi: 8.70
D(2) dopamine receptor [2]
  pKi: 7.20

## CS(=O)(=O)Oc1cccc2c1CC[C@@H]1[C@@H]2CCCN1CCCCNC(=O)c1ccc(-c2ccccc2)cc1 [listing 2 of 2 here]
D(3) dopamine receptor
  pKi: 5.90
D(2) dopamine receptor [2]
  pKi: 5.90

## CS(=O)(=O)Oc1ccc2c(c1)CC[C@H]1[C@H]2CCN1CCCCNC(=O)c1ccc(-c2ccccc2)cc1
D(3) dopamine receptor
  pKi: 7.30
D(2) dopamine receptor [2]
  pKi: 6.00

## CCCN(CCCCNC(=O)c1ccc(-c2ccccc2)cc1)C1CCc2c(Cl)cccc2C1 (stereo not drawn)
[1]
  clearance: 96 mL/min/kg

## O=C(NCCCCN1CCC[C@@H]2c3ccccc3CC[C@H]21)c1ccc(-c2ccccc2)cc1
[1]
  clearance: 46 mL/min/kg
D(3) dopamine receptor
  pKi: 7.80
D(2) dopamine receptor [2]
  pKi: 6.30

## O=C(NCCCCN1CCC[C@H]2c3ccc(O)cc3CC[C@@H]21)c1ccc(-c2ccccc2)cc1
D(3) dopamine receptor
  pKi: 8.10
D(2) dopamine receptor [2]
  pKi: 6.30

## O=C(NCCCCN1CC[C@@H]2c3ccccc3CC[C@@H]21)c1ccc(-c2ccccc2)cc1
[1]
  clearance: 59 mL/min/kg
D(3) dopamine receptor
  pKi: 7.30
D(2) dopamine receptor [2]
  pKi: 6.30

## COc1cccc2c1CC[C@H]1[C@H]2CCN1CCCCNC(=O)c1ccc(-c2ccccc2)cc1
D(3) dopamine receptor
  pKi: 7.80
D(2) dopamine receptor [2]
  pKi: 6.20

## COc1cccc2c1CC[C@@H]1[C@@H]2CCCN1CCCCNC(=O)c1ccc(-c2ccccc2)cc1
D(3) dopamine receptor
  pKi: 6.10
D(2) dopamine receptor [2]
  pKi: 6.10

## CS(=O)(=O)Oc1ccc2c(c1)CC[C@H]1[C@H]2CCCN1CCCCNC(=O)c1ccc(-c2ccccc2)cc1
D(3) dopamine receptor
  pKi: 6.70
D(2) dopamine receptor [2]
  pKi: 5.70

## O=C(NCCCCN1CCC[C@@H]2c3ccccc3CC[C@@H]21)c1ccc(-c2ccccc2)cc1
D(2) dopamine receptor [3]
  pKi: 6.10
D(3) dopamine receptor
  pKi: 6.60

## O=C(NCCCCN1CC[C@H]2c3ccc(O)cc3CC[C@@H]21)c1ccc(-c2ccccc2)cc1
D(3) dopamine receptor
  pKi: 7.90
D(2) dopamine receptor [2]
  pKi: 6.50

## O=C(NCCCCN1CC[C@H]2c3ccccc3CC[C@@H]21)c1ccc(-c2ccccc2)cc1
D(3) dopamine receptor
  pKi: 7.80
D(2) dopamine receptor [2]
  pKi: 6.30

## CS(=O)(=O)Oc1cccc2c1CC[C@H]1[C@H]2CCN1CCCCNC(=O)c1ccc(-c2ccccc2)cc1
D(3) dopamine receptor
  pKi: 8.30
D(2) dopamine receptor [2]
  pKi: 6.50

## COc1cccc2c1CC[C@H]1[C@H]2CCCN1CCCCNC(=O)c1ccc(-c2ccccc2)cc1 (single isomer, unassigned)
D(3) dopamine receptor
  pKi: 8.10
D(2) dopamine receptor [2]
  pKi: 6.30
